Where a SMILES comes first, the peptide text is derived from it. The star is where a group is joined. Cbz = O=C(OCc1ccccc1)*
How the values were obtained:
[1] = test system: Lj-p53; assay: Lj-p53 degradation in p53/Mdm2 double-knockout cells; assay type: cell-based; conditions: 4 h before harvest, Western blot, lane 4
[2] = test system: Hs-p53; assay: Hs-p53 degradation in p53/Mdm2 double-knockout cells; assay type: cell-based, human; expressed in mouse embryonic fibroblasts; conditions: 4 h before harvest, Western blot
[3] = test system: Hs-p53–HDM2^Nterm; assay: In vitro pull-down of Hs-p53 by HDM2Nterm in presence of inhibitor; assay type: binding, human; conditions: in vitro translated proteins, inhibitor 30 min, Fig. 7A lanes 1–3
[4] = test system: Hs-p53–Lj-Mdm2^Nterm; assay: In vitro pull-down of Hs-p53 by Lj-Mdm2Nterm in presence of inhibitor; assay type: binding, human p53; lamprey (Lethenteron japonicum) Mdm2; conditions: in vitro translated proteins, inhibitor 30 min, Fig. 7A lanes 4–6
[5] = test system: Lj-p53–Lj-Mdm2^Nterm; assay: In vitro pull-down of Lj-p53 by Lj-Mdm2Nterm in presence of inhibitor; assay type: binding, lamprey (Lethenteron japonicum); conditions: Fig. 7A
Summary of the method: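 Anti-HA antibody (1 µg per 10 µL Protein G beads, 1 h in PBST–3% BSA) captured in vitro translated HA-tagged Mdm2 N-terminal bait (30 min, rotating). Test compound was added at the required concentrations for 30 min, with DMSO as control. In vitro translated Flag-Lj-p53 was then added for 1 h. Beads were washed, and eluates were heated 5 min at 95°C, run on SDS-PAGE and immunoblotted with HRP anti-Flag.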

| block of binding of Hs-p53 to Lj-Mdm2Nterm [4] | block of binding of Lj-p53 to Lj-Mdm2Nterm ([5]; in vitro translated proteins, inhibitor 30 min) | interaction with the p53-binding pocket in Lj-Mdm2Nterm ([5]; inferred from pull-down) | Compound | block of Lj-Mdm2-mediated Lj-p53 reduction by proteasome inhibitor [1] | block of Lj-Mdm2-mediated Hs-p53 degradation by proteasome inhibitor [2] | block of binding of Hs-p53 to HDM2Nterm [3] |
| --- | --- | --- | --- | --- | --- | --- |
| – | – | – | CC(C)C[C@@H](C=O)NC(=O)[C@H](CC(C)C)NC(=O)[C@H](CC(C)C)NC(=O)OCc1ccccc1 [MG132] (Cbz-Leu-Leu-Leu-aldehyde) | partially blocked | only partially blocked | – |
| not by Nutlin | not by Nutlin | interacts poorly, if at all | Nutlin | – | – | could block the binding of Hs-p53 to HDM2^Nterm |
